# Screening data as filed in PubChem BioAssay.
# Hits are enriched below; roughly 4.8% of the tested compounds scored in any of these assays.
# CSC inhib – cancer stem cell viability inhibitors, primary screen, luminescence; AID 2717, 2010; cancer stem cell-like cells viability; inhibition, % at 7.5 µM; 300,000 tested, 1.1% active; in the data active means inhibition above about 75%; tested in HMLE shEcad cells
# UPR XBP1 act – activators of adaptive XBP1 UPR arm, primary screen, cell-based, CHO-XBP1 luciferase reporter, luminescence, uHTS. IRE1-XBP1 UPR activation; percent of tunicamycin response, DMSO as zero. activation, % at 20 µM. 330,000 tested, 0.33% active. AID 463104, 2010;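 active means versus positive control, 20 µM dose yields 30% or more activation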
#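 Signal: luciferase luminescence; Assay system: CHO-XBP1 luciferase reporter cells; Amount: one thousand reporter cells per well; Dosing: 20 µM single concentration, DMSO 1%; Benchmarks: high control tunicamycin 10 µg/mL final, low control DMSO vehicle only; Schedule: 6 h compound exposure at 37 °C, 5% CO2; Evaluation: percent activation relative to tunicamycin reference.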
# Beta apoptosis – inhibitors of cytokine-induced beta cell apoptosis, primary screen, luminescence | protection from apoptosis, % (no concentration beside the values) | AID 435005, 2010 | 300,000 tested, 0.8% active | INS-1E cytokine-induced death, ATP luminescence, 48 h; percent of positive-control rescue, neutral wells zero;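 active means Every replicate reaches about 75%, or at least half do and their mean reaches it too, limit read from the data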;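 further: higher means more ATP so stronger rescue from cytokine killing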
# SKKanGAS inh – S. pyogenes SKKanGAS growth inhibitors in kanamycin, primary screen, streptokinase expression inhibitor project, SKKanGAS strain, BacTiter-Glo luminescence. 300,000 tested, 1.3% active. inhibition, % at 7.5 µM. 6 h;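 active means mean replicate score, as percent of positive control median, at least 50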;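 further: strain carries kanamycin resistance gene driven by streptokinase promoter and grows in 40 µg/ml kanamycin; loss of luminescence reflects streptokinase promoter inhibition or plain growth inhibition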
# Mdm2 MdmX PPI – inhibitors of human Mdm2-MdmX association, primary screen, cell-based, luminescence, split luciferase, SaOS-2, uHTS; Protein Mdm4 (Homo sapiens) + E3 ubiquitin-protein ligase Mdm2 (Homo sapiens), …; SaOS-2 split-luciferase Mdm2/MdmX complementation; inhibition, % at 8 µM; 330,000 tested, 3% active; AID 485346, 2010;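 active means inhibition of at least 50% at 8 µM in the primary screen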
# Target sequence (O15151 whole entry, looked up): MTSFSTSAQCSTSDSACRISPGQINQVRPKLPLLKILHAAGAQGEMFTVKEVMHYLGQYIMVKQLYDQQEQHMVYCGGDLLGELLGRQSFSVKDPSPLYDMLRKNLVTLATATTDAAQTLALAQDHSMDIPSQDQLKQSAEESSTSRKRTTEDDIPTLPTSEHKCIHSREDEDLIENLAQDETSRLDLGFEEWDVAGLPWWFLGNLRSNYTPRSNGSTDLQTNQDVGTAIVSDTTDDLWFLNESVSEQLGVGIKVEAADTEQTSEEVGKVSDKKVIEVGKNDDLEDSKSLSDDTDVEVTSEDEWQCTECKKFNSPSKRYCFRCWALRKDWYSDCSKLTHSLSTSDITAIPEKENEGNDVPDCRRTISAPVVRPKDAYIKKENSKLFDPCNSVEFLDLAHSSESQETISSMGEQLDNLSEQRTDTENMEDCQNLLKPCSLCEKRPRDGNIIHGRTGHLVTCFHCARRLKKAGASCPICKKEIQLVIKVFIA
# Target sequence (Q00987 whole entry, looked up): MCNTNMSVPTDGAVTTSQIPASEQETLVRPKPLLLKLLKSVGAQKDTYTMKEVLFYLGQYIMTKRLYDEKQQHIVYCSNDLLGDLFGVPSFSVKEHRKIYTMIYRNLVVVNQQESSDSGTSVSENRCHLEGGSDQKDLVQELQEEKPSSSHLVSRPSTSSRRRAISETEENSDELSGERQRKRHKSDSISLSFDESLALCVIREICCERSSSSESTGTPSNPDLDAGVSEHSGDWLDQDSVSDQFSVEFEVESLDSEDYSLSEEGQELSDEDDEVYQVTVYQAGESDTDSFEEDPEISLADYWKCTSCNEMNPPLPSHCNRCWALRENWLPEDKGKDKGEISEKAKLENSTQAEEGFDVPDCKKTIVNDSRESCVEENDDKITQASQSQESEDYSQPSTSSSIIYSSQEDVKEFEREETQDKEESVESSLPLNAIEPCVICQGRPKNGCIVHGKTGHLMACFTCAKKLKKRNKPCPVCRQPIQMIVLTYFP
# UPR CHOP act – activators of apoptotic CHOP UPR arm, primary screen, cell-based, CHO-CHOP luciferase reporter, luminescence, uHTS; UPR activation; percent of tunicamycin response over DMSO baseline; activation, % at 10 µM; 330,000 tested, 0.34% active; AID 449763, 2010;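 active means at 10 µM dose, activation of 40% or more, normalized to positive control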
#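 Dosing – one dose, 10 µM in 0.5% DMSO · System – CHO-CHOP cells, stable luciferase reporter of PERK-eIF2a-CHOP signalling · Input – 500 cells/well · Control set – tunicamycin 10 µg/mL final as positive, DMSO-only wells as negative · Timing – 6 h compound treatment, 37 °C · Measure – % activation vs tunicamycin · Technique – luminescence read with Steady-Glo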
# CHOP UPR conf – activators of apoptotic CHOP UPR arm, confirmation, cell-based, CHO-CHOP luciferase reporter, single concentration; shares compounds with UPR CHOP act; CHO-CHOP cells, CHOP-luciferase reporter luminescence; percent of tunicamycin response, DMSO as zero; activation, % at 10 µM; 1,000 tested, 64% active; AID 463112, 2010; in the data active means activation above about 33%
# UPR XBP1 confirm – IRE1-XBP1 UPR arm activators, confirmation, cell-based, CHO-XBP1 luciferase reporter, luminescence, single concentration | activation, % at 20 µM | 1,000 tested, 63% active | shares compounds with UPR XBP1 act;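 active means reporter signal at least 30% of the positive control's activation in two or more of four replicate wells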
# Mdm2 MdmX conf – Mdm2-MdmX complex disruptors, retested hits, confirmation, luminescence, single concentration. Mdm2-MdmX binding, luminescent assay. shares compounds with Mdm2 MdmX PPI. 10,000 tested, 55% active. AID 489028, 2010. inhibition, % at 8 µM; in the data active means inhibition above about 40%
# Full FLuc ctr – full-length luciferase signal inhibition, confirmation, counter-screen for Mdm2/MdmX interaction inhibitor project, cell-based, single concentration, SaOS-2; SaOS-2 full-length luciferase counterscreen, luminescence; shares compounds with Mdm2 MdmX PPI; inhibition, % at 8 µM; 6,200 tested, 77% active;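 active means mean inhibition at 8 µM reaching about 37%, which flags the compound as non-specific, limit read from the data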;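 further: p53-null SaOS-2 cells with luciferase driven by a doxycycline-inducible promoter; compound on cells about two nights before reading with doxycycline added after day one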
# A number is an active result; n = inactive; u = inconclusive; x = no result shown.
SMILES,CSC inhib,UPR XBP1 act,Beta apoptosis,SKKanGAS inh,Mdm2 MdmX PPI,UPR CHOP act,CHOP UPR conf,Mdm2 MdmX conf,Full FLuc ctr,others
COc1ccc(/C=C/C(=O)c2ccc([N+](=O)[O-])o2)cc1,u,n,127,n,100,89,99,68,42,
O=C1Nc2ccccc2/C1=C/C(=O)c1cccs1,82.9,n,n,n,64.1,74.1,125.0,n,x,
O=C(Nc1ccccc1)Nc1cccc(C(F)(F)F)c1,n,n,n,n,n,n,x,x,x,
O=C(Nc1nc2ccc(F)cc2s1)c1ccccn1,n,n,75.7,97.7,92.5,79.9,73.2,65.2,58.2,
O=C(NNC(=O)c1cc(Cl)ccc1[N+](=O)[O-])c1csc(N2CCOCC2)n1,n,n,n,n,n,n,x,x,x,
O=C(Nc1nc(-c2ccc(F)c(F)c2)cs1)Nc1ccc(F)cc1F,n,74,n,n,83,47,53,62,n,UPR XBP1 confirm=123
COc1ccc(N=c2oc3c(OC)cccc3cc2C(=O)NCc2ccco2)c(OC)c1,n,73.6,n,n,67.6,171.9,100.7,n,x,UPR XBP1 confirm=n
CCN(CC)Cc1c(O)ccc2c1O/C(=C\C=C\c1ccccc1)C2=O,109.0,n,104.6,n,98.3,69.3,n,71.2,n,
Cc1ccccc1CN1CCN(CC2CC2)CC1CCO (stereo not drawn),n,n,x,n,n,n,x,x,x,
Cc1cc(C)c2[nH]c(=O)c(CN(CC3CCCO3)C(=S)Nc3ccccc3)cc2c1 (stereo not drawn),n,n,n,n,n,n,x,x,x,
Oc1[nH]c2ccccc2c1N=NC(=S)N1CCOCC1,n,n,83,77,97,254,229,88,n,
COc1ccc(C(=O)/C=C2/C(=O)Nc3ccccc32)c(OC)c1,75.3,n,n,n,86.0,109.2,113.9,n,x,
Cc1ccc(S(=O)(=O)NC(=O)C2CCCCC2)cc1,n,n,n,x,n,n,x,x,x,
CNC[C@@H](Cc1ccccc1)NC[C@@H](CC1CCCCC1)NCCCc1ccccc1,111,n,110,64,98,74,34,100,52,
CCOc1ccc(S(=O)(=O)N2CCC(C(=O)NCc3cccnc3)CC2)cc1C,n,n,n,n,n,n,x,x,x,
O=C(c1ccc(Cl)cc1)C(CN1CCCC1)c1ccccc1 (stereo not drawn),n,n,n,n,71.3,150.9,169.7,n,x,
Cc1nn(Cc2ccccc2)c(C)c1CNC(=O)CN=C1NS(=O)(=O)c2ccccc21,x,n,x,x,n,n,x,x,x,
CCN(CC(=O)Nc1ccc2c(c1)OCCO2)C(=O)c1ccc(Cl)cc1Cl,n,n,n,n,n,n,x,x,x,
O=C(NN1C(=O)/C(=C/c2ccc(O)c(O)c2)SC1=S)c1ccccc1,n,59,n,n,n,43,n,x,x,UPR XBP1 confirm=57
[N-]=[N+]=NC[C@H](Cc1ccccc1)N1CC[C@@H](NC(=O)OCc2ccccc2)CCC1=O,n,n,n,n,n,n,x,x,x,
Cc1cc(C(=O)CSc2nnc(-c3cccs3)o2)c(C)n1-c1ccccc1,n,n,n,n,n,n,x,x,x,
C1=CC2=NC34CCCCC3CC3=C(CCCC3)N4C2=CC1=NC1CCCCC1 (stereo not drawn),n,n,n,n,100.3,48.5,n,77.7,37.6,
CCc1ccc(-n2c(SCC(=O)c3ccc4c(c3)NC(=O)CO4)nc3ccccc3c2=O)cc1,n,61.4,n,n,64.1,62.3,115.1,n,x,UPR XBP1 confirm=117.5
Oc1c(C(Nc2cccc(C(F)(F)F)c2)c2cccnc2)ccc2cccnc12 (stereo not drawn),n,n,n,u,n,n,x,x,x,
CN(/N=C\c1ccc(O)c(O)c1)c1nc(-c2ccccc2)cc(-c2ccccc2)n1,n,66,n,n,n,112,93,x,x,UPR XBP1 confirm=98
SMILES,CSC inhib,UPR XBP1 act,Beta apoptosis,SKKanGAS inh,Mdm2 MdmX PPI,UPR CHOP act,CHOP UPR conf,Mdm2 MdmX conf,Full FLuc ctr,others
COc1ccc(CNC(=O)c2cc(S(=O)(=O)N3CCCCC3)ccc2Cl)cc1OC,n,n,n,x,n,n,x,x,x,
COc1ccccc1N1CCN(CCC(=O)Nc2cccc(Cl)c2)CC1,n,n,n,n,n,n,x,x,x,
CC(NC(=O)c1cc(S(=O)(=O)N(C)C)ccc1Cl)c1ccc(-n2ccnc2)cc1 (stereo not drawn),n,n,n,n,n,n,x,x,x,
CCc1nnc(NC(=O)CC(C)c2ccccc2)s1 (stereo not drawn),n,n,n,n,n,n,x,x,x,
C/C(=N\NC(=O)c1cc2ccccc2cc1O)c1ccccn1,n,n,98.7,101.9,52.8,245.0,291.9,54.1,n,
Cc1noc(C)c1C(=O)OCC(=O)Nc1ccc(S(N)(=O)=O)cc1,n,n,n,x,n,n,x,x,x,
FC(F)(F)c1nnc2c(Sc3ccccc3)nc3ccc(Cl)cc3n12,n,115.4,96.1,n,97.2,233.4,151.9,98.8,n,UPR XBP1 confirm=124.0
COc1ccc(C2=CC(=O)C[C@H](c3ccc(OC)cc3)C2)cc1,n,n,n,x,n,n,x,x,x,
O=C1CC(/C=C/c2ccccn2)=Nc2ccccc2N1,n,n,n,n,n,n,x,x,x,
Cc1cccc(/C=C/C(=O)c2ccc([N+](=O)[O-])o2)c1,n,n,117,56,100,217,142,100,53,
CN(CCOc1ccccc1)CCOc1ccccc1,n,n,n,n,n,n,x,x,x,
COc1ccc(C(=O)COC(=O)c2cc(C)no2)c(OC)c1,n,n,n,x,n,n,x,x,x,
